Assay results taken from ChEMBL document CHEMBL3826910, “Discovery of 3-(5'-Substituted)-Benzimidazole-5-(1-(3,5-dichloropyridin-4-yl)ethoxy)-1H-indazoles as Potent Fibroblast Growth Factor Receptor Inhibitors: Design, Synthesis, and Biological Evaluation” (J Med Chem, 2016).
pIC50: −log10 of the molar value. Activity calls are given as the source filed them. The calls are words filed in the database; no cut-off is given here.

What was measured:
[1] = Cmax in Sprague-Dawley rat at 5 mg/kg, po; type: ADME, organism-based; parameters: dose 5 mg/kg, route oral; settings: in vivo
Summary of the method: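 Male SD rats (n = 3) dosed orally by gavage at 5 mg/kg as a suspension in 0.5% CMC-Na. Quantified by LC-MS/MS. An IV arm (1 mg/kg) was run in parallel.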

[2] = biological target: Fibroblast growth factor receptor 4 (Homo sapiens, UniProt P22455); assay: Inhibition of recombinant human FGFR4 using poly (Glu, Tyr) 4:1 as substrate after 60 mins by ELISA
Summary of the method: (§1)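 Purified recombinant kinases tested by ELISA on plates pre-coated with 20 µg/mL poly(Glu,Tyr) 4:1. Reaction run 60 min at 37 °C. Read-out: PY99 anti-phosphotyrosine antibody, HRP anti-mouse IgG and o-phenylenediamine/H2O2, with A490 measured. IC50 from inhibition curves, two independent experiments.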

[3] = biological target: Epidermal growth factor receptor (Homo sapiens, UniProt P00533); assay: Inhibition of recombinant human EGFR using poly (Glu, Tyr) 4:1 as substrate after 60 mins by ELISA; summary of the method: as §1
[4] = biological target: Receptor tyrosine-protein kinase erbB-2 (Homo sapiens, UniProt P04626); assay: Inhibition of recombinant human ErbB2 using poly (Glu, Tyr) 4:1 as substrate after 60 mins by ELISA; summary of the method: as §1
[5] = biological target: T1, Receptor-type tyrosine-protein kinase FLT3 (Homo sapiens, UniProt P36888); assay: Inhibition of recombinant human Flt3 using poly (Glu, Tyr) 4:1 as substrate after 60 mins by ELISA; summary of the method: as §1
T1 sequence (P36888 whole entry): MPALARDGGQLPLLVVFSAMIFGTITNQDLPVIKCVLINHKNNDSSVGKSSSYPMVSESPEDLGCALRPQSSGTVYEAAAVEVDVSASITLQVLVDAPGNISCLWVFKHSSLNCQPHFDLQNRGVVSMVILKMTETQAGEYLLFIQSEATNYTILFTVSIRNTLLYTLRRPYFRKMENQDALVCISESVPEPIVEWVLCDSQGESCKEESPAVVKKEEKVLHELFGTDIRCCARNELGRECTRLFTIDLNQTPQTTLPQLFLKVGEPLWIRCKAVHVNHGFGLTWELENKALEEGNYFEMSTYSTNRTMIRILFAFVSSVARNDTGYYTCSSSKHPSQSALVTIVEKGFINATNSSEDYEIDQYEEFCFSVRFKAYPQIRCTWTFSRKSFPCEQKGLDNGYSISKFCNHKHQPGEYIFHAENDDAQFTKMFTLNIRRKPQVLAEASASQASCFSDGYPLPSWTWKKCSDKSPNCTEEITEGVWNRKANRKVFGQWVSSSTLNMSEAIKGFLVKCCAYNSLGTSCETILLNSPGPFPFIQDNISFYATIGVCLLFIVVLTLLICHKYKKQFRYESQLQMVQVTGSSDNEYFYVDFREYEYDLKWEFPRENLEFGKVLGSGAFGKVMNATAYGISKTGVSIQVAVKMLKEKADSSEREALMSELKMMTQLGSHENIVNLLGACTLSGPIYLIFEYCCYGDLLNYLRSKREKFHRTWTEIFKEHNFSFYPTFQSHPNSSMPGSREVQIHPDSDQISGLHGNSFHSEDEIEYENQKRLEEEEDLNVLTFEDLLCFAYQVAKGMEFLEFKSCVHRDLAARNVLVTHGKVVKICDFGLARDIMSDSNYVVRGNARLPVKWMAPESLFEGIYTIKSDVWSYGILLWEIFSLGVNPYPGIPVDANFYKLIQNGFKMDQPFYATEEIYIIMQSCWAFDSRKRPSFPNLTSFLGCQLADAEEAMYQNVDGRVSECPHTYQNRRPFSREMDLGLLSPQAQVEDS

[6] = biological target: Ephrin type-A receptor 2 (Homo sapiens, UniProt P29317); assay: Inhibition of recombinant human EPHA2 using poly (Glu, Tyr) 4:1 as substrate after 60 mins by ELISA; summary of the method: as §1
[7] = biological target: Fibroblast growth factor receptor 1 (Homo sapiens, UniProt P11362); assay: Inhibition of FGFR1 in human KG1 cells assessed as reduction of ERK phosphorylation at 0.1 to 10 nM after 2 hrs by Western blot method; type: cell-based; settings: KG-1
Summary of the method: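 KG-1 cells treated at indicated concentrations for 2 h, then lysed in 1× SDS sample buffer. Lysates run on 10% SDS-PAGE, transferred to nitrocellulose, and probed for phospho-FGFR, PLCγ and Erk. Detection by enhanced chemiluminescence.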

[8] = biological target: T2, Fibroblast growth factor receptor 2 (Homo sapiens, UniProt P21802); assay: Inhibition of FGFR2 phosphorylation in human SNU15 cells at 0.1 to 10 nM after 2 hrs by Western blot method; type: cell-based
[9] = biological target: T2, Fibroblast growth factor receptor 2; assay: Inhibition of FGFR2 in human SNU15 cells assessed as reduction of ERK phosphorylation at 0.1 to 10 nM after 2 hrs by Western blot method; type: cell-based
[10] = system: NCI-H1581; assay: Antitumor activity against human NCI-H1581 cells xenografted in po dosed nude mouse assessed as tumor growth inhibition administered as qd for 21 days measured on day 21 post last dose; type: functional, organism-based
Summary of the method: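 Female nude mice (4–6 weeks) housed under SPF conditions. NCI-H1581 tumours were first grown from 5 × 10^6 cells s.c., and 1.5 mm3 fragments were then transplanted s.c. into the right flank. At 115 mm3, mice were randomized and given vehicle or compound orally once daily for 21 days (2 or 10 mg/kg). Tumours were measured by caliper twice weekly, with TV = length × width²/2.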

T2 sequence (P21802 22-821 limits assumed): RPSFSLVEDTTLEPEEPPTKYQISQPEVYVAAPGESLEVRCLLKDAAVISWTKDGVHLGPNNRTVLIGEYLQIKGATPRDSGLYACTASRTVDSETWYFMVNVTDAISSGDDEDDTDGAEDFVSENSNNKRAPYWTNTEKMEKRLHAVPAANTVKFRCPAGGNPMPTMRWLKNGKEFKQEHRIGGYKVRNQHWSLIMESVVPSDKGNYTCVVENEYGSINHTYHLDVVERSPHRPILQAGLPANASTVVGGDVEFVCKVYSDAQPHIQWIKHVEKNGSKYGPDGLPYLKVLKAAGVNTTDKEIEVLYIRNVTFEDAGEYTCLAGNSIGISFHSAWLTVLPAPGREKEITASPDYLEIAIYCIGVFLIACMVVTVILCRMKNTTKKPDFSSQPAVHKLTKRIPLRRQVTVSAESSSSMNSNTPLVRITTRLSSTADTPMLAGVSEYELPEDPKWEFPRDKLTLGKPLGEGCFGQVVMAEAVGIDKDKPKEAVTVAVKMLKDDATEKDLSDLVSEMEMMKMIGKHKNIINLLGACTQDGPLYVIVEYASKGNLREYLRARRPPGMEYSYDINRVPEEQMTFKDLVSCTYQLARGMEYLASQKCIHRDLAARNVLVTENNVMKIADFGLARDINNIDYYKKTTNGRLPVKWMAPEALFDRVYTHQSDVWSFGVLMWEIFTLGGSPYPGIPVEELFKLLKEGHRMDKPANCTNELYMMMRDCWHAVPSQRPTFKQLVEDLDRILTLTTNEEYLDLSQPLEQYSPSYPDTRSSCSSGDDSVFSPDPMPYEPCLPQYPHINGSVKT
Fibroblast growth factor receptor 1, sequence (P11362 22-822 limits assumed): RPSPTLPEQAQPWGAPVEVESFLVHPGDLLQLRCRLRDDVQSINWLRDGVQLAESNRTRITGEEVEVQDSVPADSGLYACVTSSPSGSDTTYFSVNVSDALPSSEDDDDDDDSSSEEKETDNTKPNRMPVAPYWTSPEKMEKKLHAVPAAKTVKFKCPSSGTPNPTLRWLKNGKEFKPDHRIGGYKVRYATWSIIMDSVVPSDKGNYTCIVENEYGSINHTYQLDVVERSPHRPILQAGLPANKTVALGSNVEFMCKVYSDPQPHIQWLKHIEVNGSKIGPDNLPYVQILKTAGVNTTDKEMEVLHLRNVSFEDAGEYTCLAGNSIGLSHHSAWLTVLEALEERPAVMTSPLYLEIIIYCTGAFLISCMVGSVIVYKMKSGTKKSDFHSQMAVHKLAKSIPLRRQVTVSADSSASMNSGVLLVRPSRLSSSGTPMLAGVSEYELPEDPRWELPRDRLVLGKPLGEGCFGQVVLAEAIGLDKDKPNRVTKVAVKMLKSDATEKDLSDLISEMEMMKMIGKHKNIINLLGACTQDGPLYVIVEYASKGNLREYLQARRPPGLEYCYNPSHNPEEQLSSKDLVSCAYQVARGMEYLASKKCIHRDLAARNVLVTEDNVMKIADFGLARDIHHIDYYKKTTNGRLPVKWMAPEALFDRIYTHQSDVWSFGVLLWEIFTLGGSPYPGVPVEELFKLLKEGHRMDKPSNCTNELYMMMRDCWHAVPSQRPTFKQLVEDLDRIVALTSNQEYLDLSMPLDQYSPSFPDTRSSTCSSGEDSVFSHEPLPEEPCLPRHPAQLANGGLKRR
Epidermal growth factor receptor, sequence (P00533 whole entry): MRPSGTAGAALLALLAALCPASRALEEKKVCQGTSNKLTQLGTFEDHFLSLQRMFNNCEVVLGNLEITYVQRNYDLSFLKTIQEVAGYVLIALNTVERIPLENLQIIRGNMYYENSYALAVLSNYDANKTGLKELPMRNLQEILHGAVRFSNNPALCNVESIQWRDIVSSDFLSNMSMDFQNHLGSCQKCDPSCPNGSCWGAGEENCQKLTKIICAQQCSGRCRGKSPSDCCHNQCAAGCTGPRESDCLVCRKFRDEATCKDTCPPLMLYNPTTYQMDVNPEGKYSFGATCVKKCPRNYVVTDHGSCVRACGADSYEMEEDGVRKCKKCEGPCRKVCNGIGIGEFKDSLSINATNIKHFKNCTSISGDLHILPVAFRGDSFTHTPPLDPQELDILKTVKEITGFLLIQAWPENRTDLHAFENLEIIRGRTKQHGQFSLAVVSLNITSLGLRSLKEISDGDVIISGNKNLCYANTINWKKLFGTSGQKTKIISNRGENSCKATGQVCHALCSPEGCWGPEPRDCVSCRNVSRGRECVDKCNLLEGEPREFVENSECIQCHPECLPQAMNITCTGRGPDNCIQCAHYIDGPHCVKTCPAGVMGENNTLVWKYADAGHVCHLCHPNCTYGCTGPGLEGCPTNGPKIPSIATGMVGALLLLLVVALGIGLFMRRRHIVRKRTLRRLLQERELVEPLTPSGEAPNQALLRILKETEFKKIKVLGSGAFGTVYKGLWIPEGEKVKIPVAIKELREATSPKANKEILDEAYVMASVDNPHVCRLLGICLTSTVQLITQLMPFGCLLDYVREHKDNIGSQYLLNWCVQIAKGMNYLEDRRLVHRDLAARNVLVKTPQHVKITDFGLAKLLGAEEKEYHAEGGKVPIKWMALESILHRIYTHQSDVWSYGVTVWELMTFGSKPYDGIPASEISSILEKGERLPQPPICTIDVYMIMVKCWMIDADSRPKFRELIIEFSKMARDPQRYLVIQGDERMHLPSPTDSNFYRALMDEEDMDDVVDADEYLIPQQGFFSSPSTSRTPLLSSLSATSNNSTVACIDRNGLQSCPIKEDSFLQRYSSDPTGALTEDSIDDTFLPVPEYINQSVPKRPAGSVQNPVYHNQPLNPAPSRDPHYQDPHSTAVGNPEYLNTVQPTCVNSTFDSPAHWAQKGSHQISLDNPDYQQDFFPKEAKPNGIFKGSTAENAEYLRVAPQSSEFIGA
Ephrin type-A receptor 2, sequence (P29317 whole entry): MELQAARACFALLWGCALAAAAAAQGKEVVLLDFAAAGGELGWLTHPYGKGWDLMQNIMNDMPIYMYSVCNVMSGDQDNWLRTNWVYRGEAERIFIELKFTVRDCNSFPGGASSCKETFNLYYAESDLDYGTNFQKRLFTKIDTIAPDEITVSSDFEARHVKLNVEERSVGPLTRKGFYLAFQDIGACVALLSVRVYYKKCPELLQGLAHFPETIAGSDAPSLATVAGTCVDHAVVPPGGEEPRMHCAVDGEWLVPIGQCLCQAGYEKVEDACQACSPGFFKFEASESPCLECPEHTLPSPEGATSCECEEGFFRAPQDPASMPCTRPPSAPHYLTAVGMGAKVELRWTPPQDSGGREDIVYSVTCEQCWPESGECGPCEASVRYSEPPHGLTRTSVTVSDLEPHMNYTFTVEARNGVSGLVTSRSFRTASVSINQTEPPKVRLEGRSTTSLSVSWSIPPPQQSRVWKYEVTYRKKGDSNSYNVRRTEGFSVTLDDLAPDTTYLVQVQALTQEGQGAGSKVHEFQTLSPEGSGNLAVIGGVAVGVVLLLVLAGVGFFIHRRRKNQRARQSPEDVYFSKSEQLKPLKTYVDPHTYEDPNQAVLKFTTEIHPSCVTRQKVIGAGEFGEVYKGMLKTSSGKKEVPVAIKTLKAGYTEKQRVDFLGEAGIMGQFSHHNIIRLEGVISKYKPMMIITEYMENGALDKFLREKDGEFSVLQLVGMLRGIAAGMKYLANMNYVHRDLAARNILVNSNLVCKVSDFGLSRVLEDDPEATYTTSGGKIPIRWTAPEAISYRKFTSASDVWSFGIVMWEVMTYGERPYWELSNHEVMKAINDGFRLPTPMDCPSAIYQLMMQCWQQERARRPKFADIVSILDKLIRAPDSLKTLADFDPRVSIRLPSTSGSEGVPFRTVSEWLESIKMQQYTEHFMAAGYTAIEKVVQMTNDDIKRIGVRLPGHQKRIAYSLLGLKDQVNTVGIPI
Receptor tyrosine-protein kinase erbB-2, sequence (P04626 whole entry): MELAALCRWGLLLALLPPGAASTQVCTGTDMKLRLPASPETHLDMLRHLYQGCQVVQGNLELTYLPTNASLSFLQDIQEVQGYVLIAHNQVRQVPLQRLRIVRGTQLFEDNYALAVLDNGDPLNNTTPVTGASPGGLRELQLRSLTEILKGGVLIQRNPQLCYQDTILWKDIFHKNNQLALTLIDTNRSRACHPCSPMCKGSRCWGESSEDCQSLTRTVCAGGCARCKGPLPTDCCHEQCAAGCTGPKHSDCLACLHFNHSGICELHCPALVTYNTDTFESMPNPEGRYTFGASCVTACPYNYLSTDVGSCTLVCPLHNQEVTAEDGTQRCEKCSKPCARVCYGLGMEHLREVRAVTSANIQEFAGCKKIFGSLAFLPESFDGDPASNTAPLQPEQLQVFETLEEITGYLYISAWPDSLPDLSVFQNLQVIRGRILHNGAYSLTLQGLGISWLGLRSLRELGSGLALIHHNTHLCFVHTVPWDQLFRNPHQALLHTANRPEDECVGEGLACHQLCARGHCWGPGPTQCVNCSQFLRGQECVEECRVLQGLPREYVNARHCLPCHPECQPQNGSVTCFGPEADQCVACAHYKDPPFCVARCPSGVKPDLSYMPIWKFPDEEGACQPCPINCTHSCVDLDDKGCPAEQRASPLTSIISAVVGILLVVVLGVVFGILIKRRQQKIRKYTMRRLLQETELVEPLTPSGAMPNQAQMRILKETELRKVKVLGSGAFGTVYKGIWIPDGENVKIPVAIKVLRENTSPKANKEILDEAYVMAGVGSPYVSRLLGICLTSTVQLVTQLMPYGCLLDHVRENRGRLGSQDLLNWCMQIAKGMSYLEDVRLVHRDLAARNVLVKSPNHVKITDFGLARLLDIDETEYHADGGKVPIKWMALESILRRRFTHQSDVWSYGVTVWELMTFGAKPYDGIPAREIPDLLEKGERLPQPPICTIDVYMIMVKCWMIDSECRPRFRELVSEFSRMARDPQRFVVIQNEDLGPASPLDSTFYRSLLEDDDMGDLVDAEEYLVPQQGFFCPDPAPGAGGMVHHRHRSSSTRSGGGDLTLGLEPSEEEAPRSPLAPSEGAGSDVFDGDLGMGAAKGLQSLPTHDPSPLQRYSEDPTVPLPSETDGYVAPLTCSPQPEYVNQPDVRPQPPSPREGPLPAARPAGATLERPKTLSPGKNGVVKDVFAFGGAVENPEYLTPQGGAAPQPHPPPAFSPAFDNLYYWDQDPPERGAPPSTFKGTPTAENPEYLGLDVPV

Compound: C[C@@H](Oc1ccc2[nH]nc(-c3nc4cc(N5CCN(C)CC5)ccc4[nH]3)c2c1)c1c(Cl)cncc1Cl
- Cmax [1]: 97.2 ng/mL
- pIC50 [2]: 8.21
- pIC50 [3]: < 6.00
- pIC50 [4]: < 6.00
- pIC50 [5]: < 7.00
- pIC50 [6]: < 7.00
- inhibition [7]: Active
- inhibition [8]: Active
- inhibition [9]: Active
- TGI [10]: Dose-dependent effect
